From ChEMBL document CHEMBL1132805, “Parallel synthesis of isatin-based serine protease inhibitors” (Bioorg Med Chem Lett, 2000)
Active and inactive are the calls of the source. The calls are words filed in the database; no cut-off is given here.

Columns and labels:
[1] = molecular target: T1, Neutrophil elastase (Homo sapiens) (UniProt P08246); experiment: Inhibition of human leucocyte elastase at 20 ug/mL
T1 sequence (whole entry): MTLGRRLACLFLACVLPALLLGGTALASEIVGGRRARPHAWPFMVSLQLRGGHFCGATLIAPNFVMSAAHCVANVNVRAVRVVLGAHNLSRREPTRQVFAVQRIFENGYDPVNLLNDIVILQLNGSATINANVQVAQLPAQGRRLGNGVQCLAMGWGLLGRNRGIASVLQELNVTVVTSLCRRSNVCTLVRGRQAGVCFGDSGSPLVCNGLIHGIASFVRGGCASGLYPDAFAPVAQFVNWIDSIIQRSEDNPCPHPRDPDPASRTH
Summary of the method: (§1)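 Human leukocyte elastase at 40 nM in reaction, with substrate Suc-Ala-Pro-Ala-AMC. A commercial elastase inhibitor serves as control. 50 mM Tris-HCl pH 7.2 with 15% glycerol, 60 min at 37 °C. Fluorescence read at 370/460 nm. Compounds are added from 10 mg/mL DMSO stock. Quenching is assessed on free AMC in the assay buffer.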

[2] = molecular target: Plasminogen (Homo sapiens) (UniProt P00747); experiment: Inhibition of human plasmin at 20 ug/mL
Sequence of Plasminogen (Homo sapiens) (P00747 97-580 limits assumed): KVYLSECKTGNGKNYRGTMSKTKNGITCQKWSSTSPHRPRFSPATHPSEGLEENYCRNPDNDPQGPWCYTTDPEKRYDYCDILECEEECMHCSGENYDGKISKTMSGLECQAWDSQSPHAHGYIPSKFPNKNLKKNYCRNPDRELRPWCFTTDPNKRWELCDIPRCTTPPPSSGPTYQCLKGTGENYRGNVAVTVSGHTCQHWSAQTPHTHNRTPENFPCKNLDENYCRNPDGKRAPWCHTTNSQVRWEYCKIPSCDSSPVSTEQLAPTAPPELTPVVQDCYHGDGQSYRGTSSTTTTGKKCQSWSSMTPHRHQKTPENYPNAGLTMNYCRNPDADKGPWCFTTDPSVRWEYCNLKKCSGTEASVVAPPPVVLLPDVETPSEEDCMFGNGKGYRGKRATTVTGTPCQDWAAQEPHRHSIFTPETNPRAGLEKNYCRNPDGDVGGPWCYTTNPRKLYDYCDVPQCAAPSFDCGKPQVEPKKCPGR
Sequence of Plasminogen (Homo sapiens) (P00747 581-810 limits assumed): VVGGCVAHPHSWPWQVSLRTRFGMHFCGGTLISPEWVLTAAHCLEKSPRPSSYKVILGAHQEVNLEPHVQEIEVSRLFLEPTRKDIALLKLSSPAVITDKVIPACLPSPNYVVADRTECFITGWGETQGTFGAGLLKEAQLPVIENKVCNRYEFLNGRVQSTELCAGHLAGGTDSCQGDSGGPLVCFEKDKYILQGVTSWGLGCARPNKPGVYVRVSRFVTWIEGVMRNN
Summary of the method: (§2)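 Plasmin from human plasma, 165 pM in reaction, with fluorogenic H-Ala-Phe-Lys-AMC. α2-Antiplasmin serves as the control inhibitor. Run in 50 mM Tris-HCl pH 7.2, 15% glycerol, 60 min at 37 °C. Read-out is AMC fluorescence at ex/em 370/460 nm. Compounds come from 10 mg/mL DMSO stock. Quenching is checked with free AMC in the same buffer.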

[3] = molecular target: T2, Chymotrypsin-C (Homo sapiens) (UniProt Q99895); experiment: Inhibition of human Serine protease chymotrypsin at 20 ug/mL
T2 sequence (whole entry): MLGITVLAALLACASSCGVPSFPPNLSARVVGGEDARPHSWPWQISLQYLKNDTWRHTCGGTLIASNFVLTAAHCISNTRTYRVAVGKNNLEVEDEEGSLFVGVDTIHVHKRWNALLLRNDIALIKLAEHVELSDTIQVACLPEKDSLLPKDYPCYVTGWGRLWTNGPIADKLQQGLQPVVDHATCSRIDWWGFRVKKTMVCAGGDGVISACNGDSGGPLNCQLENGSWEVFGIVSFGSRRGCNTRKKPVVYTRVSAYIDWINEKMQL
Summary of the method: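 Fluorogenic substrate Suc-Ala-Ala-Pro-Phe-AMC. Chymostatin serves as the control inhibitor. Reaction in 50 mM Tris-HCl pH 7.2 with 15% glycerol, incubated 60 min at 37 °C. AMC fluorescence is read at ex/em 370/460 nm. Compounds are from DMSO stock, 10 mg/mL. Compound quenching is checked against free AMC in the same buffer.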

[4] = molecular target: T1, Neutrophil elastase (Homo sapiens); experiment: Evaluated for percent inhibition of human leucocyte elastase at 20 ug/mL; NA means not active; summary of the method: as §1
[5] = molecular target: Plasminogen (Homo sapiens) (UniProt P00747); experiment: Evaluated for percent inhibition of human plasmin at 20 ug/mL; NA means not active; summary of the method: as §2

Compound | inhibition [1] | inhibition [2] | inhibition [3] | inhibition [4] | inhibition [5]
O=C(CN1C(=O)C(=O)c2cc(OC(F)(F)F)ccc21)c1ccc2ccccc2c1 | 64% | 86% | 97% | – | –
CCCCOC(=O)Nc1cccc(NC(=O)NC(=O)N2CCN(C(=O)CN3C(=O)C(=O)c4cc([N+](=O)[O-])ccc43)CC2)c1 | 94% | 82% | 87% | – | –
O=C(CN1C(=O)C(=O)c2ccccc21)c1ccc(Cl)cc1 | 56% | 87% | 89% | – | –
CC(C)(C)C(=O)CN1C(=O)C(=O)c2ccccc21 | 51% | 55% | 85% | – | –
N#Cc1cccc(NC(=O)N2CCN(C(=O)CN3C(=O)C(=O)c4cc(OC(F)(F)F)ccc43)CC2)c1 | 26% | 57% | 77% | – | –
NC(=O)CN1C(=O)C(=O)c2ccccc21 | 3% | 29% | 5% | – | –
Cc1ccc(C(=O)CN2C(=O)C(=O)c3ccccc32)cc1 | 45% | 84% | 94% | – | –
CC(C)C[C@H](NC(=O)[C@@H](NC(=O)N[C@@H](Cc1ccccc1)C(=O)O)C1CCNC(=N)N1)C(=O)N[C@H](C=O)Cc1ccccc1 (stereo partly drawn) | – | – | 95% | inactive | inactive
O=C1C(=O)N(CC(=O)N2CCN(C(=O)Nc3cccc4ccccc34)CC2)c2ccc(OC(F)(F)F)cc21 | 79% | 77% | 79% | – | –
O=C(CN1C(=O)C(=O)c2ccccc21)c1ccc(F)cc1 | 90% | 89% | 83% | – | –
O=C1C(=O)N(CC(=O)N2CCN(C(=O)Nc3cccc4ccccc34)CC2)c2ccc(Cl)cc21 | 74% | 80% | 82% | – | –
